From ChEMBL document CHEMBL1133743, “CCK peptides with combined features of hexa- and tetrapeptide CCK-A agonists” (J Med Chem, 2000)
*1 amine or outer side, *2 acyl side, *3 side chain or, on linkers, in order; H or OH if unused. Where a SMILES comes first, the peptide text is derived from it. Side-chain parts run from the residue outwards. [ ]: non-standard residue; d: D form. The star is where a group is joined. NMeF = CN[C@@H](Cc1ccccc1)C(=O)O; NMeD = CN[C@@H](CC(=O)O)C(=O)O; NH(2-Me-phenyl) = Cc1ccccc1N*; X3 = O=C(/C=C/c1ccc(O)cc1)*; Nle = CCCC[C@H](N)C(=O)O; X1 = O=C(Cc1ccc(O)cc1)*; Boc = CC(C)(C)OC(=O)*; CO = O=C([*:1])[*:2]

Experiments:
[1] = target: T1, Cholecystokinin receptor type A (Rattus norvegicus, UniProt P30551); assay: Inhibition of [125I]BH-CCK-8 binding to Cholecystokinin type A receptor of rat pancreatic tissue
T1 sequence (P30551 whole entry): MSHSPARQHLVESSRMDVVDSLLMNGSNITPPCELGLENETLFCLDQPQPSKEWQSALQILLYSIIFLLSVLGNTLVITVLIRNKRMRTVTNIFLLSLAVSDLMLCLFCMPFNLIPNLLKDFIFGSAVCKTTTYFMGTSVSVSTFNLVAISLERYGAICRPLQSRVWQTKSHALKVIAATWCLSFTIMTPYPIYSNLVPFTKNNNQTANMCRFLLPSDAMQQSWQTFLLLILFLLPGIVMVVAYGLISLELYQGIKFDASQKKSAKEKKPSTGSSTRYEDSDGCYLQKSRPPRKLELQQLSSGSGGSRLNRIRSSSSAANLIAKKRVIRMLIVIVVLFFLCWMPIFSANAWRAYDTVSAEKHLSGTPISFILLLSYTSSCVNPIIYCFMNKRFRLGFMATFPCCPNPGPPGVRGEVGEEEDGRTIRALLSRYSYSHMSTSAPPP
In short: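 Sprague–Dawley rat pancreas homogenized in 50 mM Tris pH 8.0 at 4 °C; washed membranes in 5 mM Tris (pH 7.4) with 5 mM MgCl2, 5 mM DTT, 2 mg/mL BSA, 0.14 mg/mL bacitracin.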

[2] = target: T2, Gastrin/cholecystokinin type B receptor (Rattus norvegicus, UniProt P30553); assay: Binding affinity towards Cholecystokinin type B receptor in rat cortex synaptosomes using [125I]BH-CCK-8 as radioligand; assay type: subcellular, Brain
T2 sequence (P30553 whole entry): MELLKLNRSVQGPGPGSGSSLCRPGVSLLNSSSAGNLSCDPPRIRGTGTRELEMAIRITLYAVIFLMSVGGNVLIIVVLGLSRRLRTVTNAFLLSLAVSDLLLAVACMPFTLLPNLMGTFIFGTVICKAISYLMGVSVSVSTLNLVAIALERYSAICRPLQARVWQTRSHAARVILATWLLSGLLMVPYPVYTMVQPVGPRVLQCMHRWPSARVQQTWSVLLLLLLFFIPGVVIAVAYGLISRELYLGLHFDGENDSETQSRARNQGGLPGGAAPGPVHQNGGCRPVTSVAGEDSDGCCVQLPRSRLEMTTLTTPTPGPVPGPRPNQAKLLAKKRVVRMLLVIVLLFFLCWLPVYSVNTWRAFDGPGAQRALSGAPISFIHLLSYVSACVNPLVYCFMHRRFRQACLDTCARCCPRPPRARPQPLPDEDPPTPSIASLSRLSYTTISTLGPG

Rattus norvegicus [3] = assay: Ability of intraperitoneally administered compound, to inhibit food intake was measured 0.5 hr after feeding the rats.; assay type: functional; details: ip
In short: (§1)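 Male Sprague–Dawley rats (300–400 g), individually caged, 12 h light/dark cycle, trained ≥14 days to eat powdered chow during first 3 h of dark. Peptide or saline given ip in 0.5 mL 0.9% saline (pH 7.0–8.0) 10 min before food; cumulative intake read at 0.5 and 3 h in same experiment. Five doses, 10 rats/dose; ED50 by logistic fit.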

Rattus norvegicus [4] = assay: Ability of intraperitoneally administered compound, to inhibit food intake was measured 3 hr after feeding the rats.; assay type: functional; details: ip; in short: as §1

For Cc1ccccc1NC(=O)NCCCC[C@H](NC(=O)[C@H](Cc1c[nH]c2ccccc12)NC(=O)OC(C)(C)C)C(=O)N[C@H](CC(=O)O)C(=O)N(C)[C@@H](Cc1ccccc1)C(N)=O, the Ki [1] was 0.53 nM.
CSCC[C@H](NC(=O)Cc1ccc(OS(=O)(=O)O)cc1)C(=O)NCC(=O)N[C@@H](Cc1c[nH]c2ccccc12)C(=O)N[C@@H](CCSC)C(=O)N[C@@H](CC(=O)O)C(=O)N(C)[C@@H](Cc1ccccc1)C(N)=O was tested, and the Ki [1] was 0.98 nM and the Ki [2] was 84 nM.
Compound Cc1ccccc1NC(=O)NCCCC[C@H](NC(=O)[C@H](Cc1c[nH]c2ccccc12)NC(=O)OC(C)(C)C)C(=O)N[C@@H](CC(=O)O)C(=O)N(C)[C@@H](Cc1ccccc1)C(N)=O has a Ki [1] of 0.3 nM, an ED50 (Rattus norvegicus [3]) of 0.9 µg/kg and an ED50 (Rattus norvegicus [4]) of 3.2 µg/kg.
With Cc1ccccc1NC(=O)NCCCC[C@H](NC(=O)[C@H](Cc1c[nH]c2ccccc12)NC(=O)OC(C)(C)C)C(=O)N[C@@H](CC(=O)O)C(=O)N[C@@H](Cc1ccccc1)C(N)=O (Boc-WK([CO-NH(2-Me-phenyl)])DF-NH2) the Ki [1] was 8.1 nM.
In the case of CCCC[C@H](NC(=O)Cc1ccc(O)cc1)C(=O)NCC(=O)N[C@@H](Cc1c[nH]c2ccccc12)C(=O)N[C@@H](CCCCNC(=O)/C=C/c1ccc(O)cc1)C(=O)N[C@@H](CC(=O)O)C(=O)N(C)[C@@H](Cc1ccccc1)C(N)=O (X1-[Nle]GWK(X3)D[NMeF]-NH2), the Ki [1] is reported as 3.4 nM and the Ki [2] is reported as 36 nM.
Work on CCCC[C@H](NC(=O)Cc1ccc(O)cc1)C(=O)NCC(=O)N[C@@H](Cc1c[nH]c2ccccc12)C(=O)N[C@@H](CCCC)C(=O)N[C@@H](CC(=O)O)C(=O)N(C)[C@@H](Cc1ccccc1)C(N)=O (X1-[Nle]GW[Nle]D[NMeF]-NH2) yielded a Ki [1] of 51 nM.
CCCC[C@H](NC(=O)Cc1ccc(O)cc1)C(=O)NCC(=O)N[C@@H](Cc1c[nH]c2ccccc12)C(=O)N[C@@H](CCCC)C(=O)N(C)[C@@H](CC(=O)O)C(=O)N[C@@H](Cc1ccccc1)C(N)=O (X1-[Nle]GW[Nle][NMeD]F-NH2) gave a Ki [1] of 4.2 nM, a Ki [2] of 960 nM and an ED50 (Rattus norvegicus [3]) of 3.8 µg/kg. It also gave an ED50 (Rattus norvegicus [4]) of 13 µg/kg.
